Data from ChEMBL document CHEMBL1765085, “Cytotoxic and apoptosis-inducing activities of triterpene acids from Poria cocos” (J Nat Prod, 2011).
pIC50: −log10 of the molar value.

Experiments:
Assay type in all cases: functional, cell-based
[1] = system: A549; assay: Cytotoxicity in human A549 cells assessed as cell viability after 48 hrs by MTT assay; conditions: A549, 48 h
How it was run: (§1)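 Growth conditions: RPMI 1640 for HL60, CRL1579, NIH:OVCAR-3, SK-BR-3, DU145 and PANC-1; D-MEM for A549; MEM for WI-38; all with 10% FBS and antibiotics, 37 °C, 5% CO2. Seeded at 3 × 10^3 cells/well (OVCAR-3 1 × 10^4), then treated 48 h with 10^-4 to 10^-6 M. MTT for 3 h, formazan dissolved in 0.04 M HCl/2-propanol, A570/630. IC50 (50% growth inhibition) from triplicates.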

[2] = system: DU-145; assay: Cytotoxicity in human DU145 cells assessed as cell viability after 48 hrs by MTT assay; conditions: DU-145, 48 h; how it was run: as §1
[3] = Cytotoxicity in human AZ-521 cells assessed as cell viability after 48 hrs by MTT assay; conditions: AZ-521, 48 h
[4] = system: HL-60; assay: Cytotoxicity in human HL60 cells assessed as cell viability after 48 hrs by MTT assay; conditions: HL-60, 48 h; how it was run: as §1
[5] = Cytotoxicity in human CRL1579 cells assessed as cell viability after 48 hrs by MTT assay; how it was run: as §1
[6] = system: SK-BR-3; assay: Cytotoxicity in human SK-BR-3 cells assessed as cell viability after 48 hrs by MTT assay; conditions: SK-BR-3, 48 h; how it was run: as §1
[7] = system: PANC-1; assay: Cytotoxicity in human PANC1 cells assessed as cell viability after 48 hrs by MTT assay; conditions: PANC-1, 48 h; how it was run: as §1
[8] = system: OVCAR-3; assay: Cytotoxicity in human OVCAR3 cells assessed as cell viability after 48 hrs by MTT assay; conditions: OVCAR-3, 48 h; how it was run: as §1

Row | SMILES | pIC50 [1] | pIC50 [2] | pIC50 [3] | pIC50 [4] | pIC50 [5] | pIC50 [6] | pIC50 [7] | pIC50 [8]
1 | C=C(CC[C@@H](CO)[C@H]1[C@H](O)C[C@@]2(C)C3=C(CC[C@]12C)[C@@](C)(CCCO)[C@H](C(=C)C)CC3)C(C)C | 4.39 | < 4.00 | < 4.00 | 5.54 | 5.00 | 4.29 | < 4.00 | < 4.00
2 | C=C(CC[C@@H](C(=O)OC)[C@H]1[C@H](O)C[C@@]2(C)C3=CC[C@H]4C(C)(C)[C@H](O)CC[C@]4(C)C3=CC[C@]12C)C(C)(C)O | 4.38 | 4.54 | 4.84 | 5.16 | 4.12 | 4.56 | 4.15 | 4.17
3 | C=C(CC[C@@H](CO)[C@H]1[C@H](O)C[C@@]2(C)C3=CC[C@H]4C(C)(C)[C@H](O)CC[C@]4(C)C3=CC[C@]12C)C(C)(C)O | < 4.00 | < 4.00 | < 4.00 | 5.60 | 4.85 | < 4.00 | < 4.00 | < 4.00
4 | C=C(CC[C@@H](C(=O)OC)[C@H]1CC[C@@]2(C)C3=CC[C@H]4C(C)(C)C(=O)CC[C@]4(C)C3=CC[C@]12C)C(C)C | 4.02 | < 4.00 | 4.27 | 4.63 | 4.68 | 4.56 | < 4.00 | < 4.00
5 | C=C(CC[C@@H](CO)[C@H]1CC[C@@]2(C)C3=CC[C@H]4C(C)(C)[C@@H](O)CC[C@]4(C)C3=CC[C@]12C)C(C)C | 5.40 | < 4.00 | 4.90 | 5.17 | 5.55 | 4.93 | 4.65 | 5.19
6 | C=C(CC[C@@H](C(=O)O)[C@H]1[C@H](O)C[C@@]2(C)C3=CC[C@H]4C(C)(C)[C@H](O)CC[C@]4(C)C3=CC[C@]12C)C(C)(C)O | 5.40 | < 4.00 | 4.29 | – | – | 4.21 | 4.17 | 5.02
7 | C=C(CCC(C(=O)O)[C@H]1CC[C@@]2(C)C3=CC[C@H]4C(C)(C)C(=O)CC[C@]4(C)C3=CC[C@]12C)C(C)C (stereo not given in full) [DEHYDROEBURICONIC ACID] | 5.00 | < 4.00 | < 4.00 | 4.53 | 4.05 | 4.91 | 5.26 | 4.42
8 | C=C(CC[C@@H](C(=O)OC)[C@H]1[C@H](O)C[C@@]2(C)C3=CC[C@@H](C(=C)C)[C@](C)(CCC(=O)OC)C3=CC[C@]12C)C(C)C [DIMETHYL PORICOATE A] | 4.10 | < 4.00 | 4.49 | 4.74 | < 4.00 | 4.49 | < 4.00 | 4.04
9 | C=C(CC[C@@H](C(=O)OC)[C@H]1CC[C@@]2(C)C3=CC[C@@H](C(=C)C)[C@](C)(CCC(=O)OC)C3=CC[C@]12C)C(C)C [DIMETHYL PORICOATE C] | 4.08 | < 4.00 | 4.70 | 5.62 | 4.56 | 4.62 | < 4.00 | 4.63
10 | C=C(C)[C@@H]1CCC2=C(CC[C@]3(C)[C@@H]([C@@H](CCC=C(C)C)C(=O)OC)[C@H](O)C[C@@]23C)[C@@]1(C)CCC(=O)OC [DIMETHYL PORICOATE G] | 4.18 | < 4.00 | 4.46 | 5.06 | 4.37 | 5.37 | < 4.00 | 4.58
11 | C=C(CC[C@@H](C(=O)OC)[C@H]1[C@H](O)C[C@@]2(C)C3=C(CC[C@]12C)[C@@](C)(CCC(=O)OC)[C@H](C(=C)C)CC3)C(C)C [DIMETHYL PORICOATE H] | 4.87 | 4.54 | 4.84 | 5.44 | 4.01 | 4.80 | 4.35 | 4.31
12 | O=c1[nH]cc(F)c(=O)[nH]1 [FLUOROURACIL] | – | < 4.00 | < 4.00 | 5.02 | < 4.00 | < 4.00 | 4.27 | < 4.00
13 | C=C(CC[C@@H](C(=O)O)[C@H]1[C@H](O)C[C@@]2(C)C3=CC[C@@H](C(=C)C)[C@](C)(CCC(=O)O)C3=CC[C@]12C)C(C)C [PORICOIC ACID A] | < 4.00 | < 4.00 | < 4.00 | – | – | < 4.00 | < 4.00 | < 4.00
14 | C=C(CC[C@@H](C(=O)O)[C@H]1CC[C@@]2(C)C3=CC[C@@H](C(=C)C)[C@](C)(CCC(=O)O)C3=CC[C@]12C)C(C)C [PORICOIC ACID C] | 4.57 | 4.84 | 4.34 | 4.59 | < 4.00 | 4.62 | 4.16 | 4.27
15 | C=C(C)[C@@H]1CCC2=C(CC[C@]3(C)[C@@H]([C@@H](CCC=C(C)C)C(=O)O)[C@H](O)C[C@@]23C)[C@@]1(C)CCC(=O)O [PORICOIC ACID G] | < 4.00 | < 4.00 | < 4.00 | – | – | < 4.00 | < 4.00 | < 4.00
16 | C=C(CC[C@@H](C(=O)O)[C@H]1[C@H](O)C[C@@]2(C)C3=C(CC[C@]12C)[C@@](C)(CCC(=O)O)[C@H](C(=C)C)CC3)C(C)C [PORICOIC ACID H] | < 4.00 | < 4.00 | < 4.00 | – | – | < 4.00 | < 4.00 | < 4.00
17 | C=C(CC[C@@H](CO)[C@H]1CC[C@@]2(C)C3=CC[C@@H](C(=C)C)[C@](C)(CCCO)C3=CC[C@]12C)C(C)C [PORICOTRIOL C] | 4.10 | 4.69 | 4.88 | 4.91 | 4.12 | 4.96 | 4.04 | 4.15
18 | C=C(C)[C@@H]1CCC2=C(CC[C@]3(C)[C@@H]([C@H](CO)CCC=C(C)C)[C@H](O)C[C@@]23C)[C@@]1(C)CCCO [PORICOTRIOL G] | 4.96 | < 4.00 | 4.87 | 5.12 | 4.94 | 4.89 | 4.75 | 4.36
